# The source made the active and inactive calls. The rule behind the calls is not given here.
# Experiments:
# Histone deacetylase [1] = type: cell-based, Homo sapiens; conditions: hela
# [2] = molecular target: Histone deacetylase (Homo sapiens) (UniProt Q13547+O15379+Q9UBN7+Q92769+Q9UQL6+Q8WUI4+Q9BY41+Q96DB2+P56524+Q9UKV0+Q969S8); assay: Competitive inhibition of HDAC in human HeLa cells using Boc-acetyl-lysine-AMC as substrate at 25 to 50 uM incubated for 30 mins in dark by Lineweaver-Burk plot analysis; type: cell-based
# Mus musculus [3] = assay: Anti-sepsis activity in ICR mouse model of LPS-induced endotoxemia assessed as increase in survival rate at 20 mg/kg, ip administered 2 hrs before and immediately after LPS injection measured up to 10 days; type: functional
# Outline: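 Male ICR mice (27–29 g), LPS from E. coli O111:B4. Dosing was i.p. in vehicle (5% DMSO in saline) at 5, 10 or 20 mg/kg, given 2 h before and immediately after LPS. Groups were vehicle control, LPS, and LPS plus drug. Survival was followed up to 10 days and compared by log-rank analysis.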
# [4] = molecular target: Histone deacetylase 3/Nuclear receptor corepressor 2 (HDAC3/NCoR2) (Homo sapiens, UniProt O15379); type: cell-based
# Histone deacetylase 1 [5] = molecular target: T1, Histone deacetylase 1 (Homo sapiens, UniProt Q13547)
# RAW264.7 [6] = assay: Antiinflammatory activity in mouse RAW264.7 cells assessed as inhibition of LPS-induced IL-6 production at 0.5 to 2.5 uM relative to control; type: functional
# Histone deacetylase 5 = Histone deacetylase 5 (Homo sapiens, UniProt Q9UQL6); assay: Inhibition of human recombinant C-terminal His-tagged HDAC5 (657 to 1123 residues) expressed in insect cells using Boc-K(TFA)-AMC as substrate incubated for 60 mins by fluorescence assay
# Histone deacetylase 7 = molecular target: T2, Histone deacetylase 7 (Homo sapiens, UniProt Q8WUI4); assay: Inhibition of human recombinant N-terminal GST-tagged HDAC7 (518 to 991 residues) expressed in insect cells using Boc-K(TFA)-AMC as substrate incubated for 60 mins by fluorescence assay
# T2 sequence (Q8WUI4 whole entry): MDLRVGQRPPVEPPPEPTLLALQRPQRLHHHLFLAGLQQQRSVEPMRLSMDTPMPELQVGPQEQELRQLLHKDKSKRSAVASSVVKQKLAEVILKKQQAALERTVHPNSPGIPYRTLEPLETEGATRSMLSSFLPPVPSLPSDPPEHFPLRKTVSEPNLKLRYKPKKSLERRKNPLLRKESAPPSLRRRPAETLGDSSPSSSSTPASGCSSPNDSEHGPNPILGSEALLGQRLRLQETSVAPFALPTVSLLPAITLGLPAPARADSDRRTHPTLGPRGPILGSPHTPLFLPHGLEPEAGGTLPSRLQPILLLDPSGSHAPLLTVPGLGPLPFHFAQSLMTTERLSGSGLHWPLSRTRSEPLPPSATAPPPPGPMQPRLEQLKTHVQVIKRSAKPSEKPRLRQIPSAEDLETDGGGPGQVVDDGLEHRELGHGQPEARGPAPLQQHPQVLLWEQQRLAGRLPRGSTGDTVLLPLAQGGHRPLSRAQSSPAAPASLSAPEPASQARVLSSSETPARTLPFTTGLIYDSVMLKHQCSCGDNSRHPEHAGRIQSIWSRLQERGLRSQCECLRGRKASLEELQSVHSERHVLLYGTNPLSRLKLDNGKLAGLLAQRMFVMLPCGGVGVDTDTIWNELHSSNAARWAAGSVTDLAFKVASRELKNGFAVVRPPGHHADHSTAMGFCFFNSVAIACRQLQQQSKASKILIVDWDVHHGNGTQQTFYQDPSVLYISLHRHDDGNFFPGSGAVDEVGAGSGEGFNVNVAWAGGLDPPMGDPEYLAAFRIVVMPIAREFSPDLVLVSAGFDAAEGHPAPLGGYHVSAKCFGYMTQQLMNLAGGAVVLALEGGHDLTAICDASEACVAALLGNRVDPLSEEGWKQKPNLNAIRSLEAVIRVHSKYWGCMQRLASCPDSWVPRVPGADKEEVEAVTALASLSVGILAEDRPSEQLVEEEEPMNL
# Histone deacetylase 9 = Histone deacetylase 9 (Homo sapiens, UniProt Q9UKV0); assay: Inhibition of human recombinant HDAC9 using trifluoroacetyl lysine as substrate
# [7] = molecular target: T3, Protein deacetylase HDAC6 (Homo sapiens, UniProt Q9UBN7); assay: Inhibition of recombinant human HDAC6 using Fluor de Lys-SIRT1 as substrate incubated for 15 mins by fluorescence assay
# T3 sequence (Q9UBN7 whole entry): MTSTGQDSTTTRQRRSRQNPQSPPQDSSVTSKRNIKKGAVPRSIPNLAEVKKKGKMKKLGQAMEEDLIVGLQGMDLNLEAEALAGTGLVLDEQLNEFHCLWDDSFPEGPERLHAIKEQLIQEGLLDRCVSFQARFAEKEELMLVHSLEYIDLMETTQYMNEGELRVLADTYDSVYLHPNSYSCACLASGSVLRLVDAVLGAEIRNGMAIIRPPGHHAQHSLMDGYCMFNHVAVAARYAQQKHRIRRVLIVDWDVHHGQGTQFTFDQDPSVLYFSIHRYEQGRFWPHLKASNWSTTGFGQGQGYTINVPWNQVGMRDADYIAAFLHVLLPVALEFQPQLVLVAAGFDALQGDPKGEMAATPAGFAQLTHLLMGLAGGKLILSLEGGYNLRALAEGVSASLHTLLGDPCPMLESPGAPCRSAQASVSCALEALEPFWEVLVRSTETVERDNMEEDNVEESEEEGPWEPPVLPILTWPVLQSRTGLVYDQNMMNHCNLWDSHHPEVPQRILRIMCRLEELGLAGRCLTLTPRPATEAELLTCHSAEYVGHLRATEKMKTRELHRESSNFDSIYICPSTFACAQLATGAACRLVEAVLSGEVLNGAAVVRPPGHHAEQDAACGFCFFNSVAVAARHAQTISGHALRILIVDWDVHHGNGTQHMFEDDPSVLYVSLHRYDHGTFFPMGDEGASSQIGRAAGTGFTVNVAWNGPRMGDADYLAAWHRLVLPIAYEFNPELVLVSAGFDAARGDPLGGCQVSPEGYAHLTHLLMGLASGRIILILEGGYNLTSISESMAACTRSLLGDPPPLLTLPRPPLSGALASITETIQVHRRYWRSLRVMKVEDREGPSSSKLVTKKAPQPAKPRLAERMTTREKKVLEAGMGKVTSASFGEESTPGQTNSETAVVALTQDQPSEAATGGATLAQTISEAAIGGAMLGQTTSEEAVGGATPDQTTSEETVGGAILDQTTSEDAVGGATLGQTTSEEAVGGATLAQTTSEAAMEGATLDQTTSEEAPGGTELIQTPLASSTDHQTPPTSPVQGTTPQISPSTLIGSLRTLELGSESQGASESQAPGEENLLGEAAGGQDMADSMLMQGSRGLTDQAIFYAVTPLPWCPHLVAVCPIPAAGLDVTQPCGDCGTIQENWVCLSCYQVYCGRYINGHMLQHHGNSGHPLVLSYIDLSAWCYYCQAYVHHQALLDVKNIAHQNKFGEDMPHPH
# Histone deacetylase 11 = molecular target: T4, Histone deacetylase 11 (Homo sapiens, UniProt Q96DB2); assay: Inhibition of human recombinant N-terminal His-tagged HDAC11 (1 to 347 residues) expressed in insect cells/baculovirus expression system using RHK-K(Ac)-AMC as substrate by fluorescence assay
# T4 sequence (Q96DB2 whole entry): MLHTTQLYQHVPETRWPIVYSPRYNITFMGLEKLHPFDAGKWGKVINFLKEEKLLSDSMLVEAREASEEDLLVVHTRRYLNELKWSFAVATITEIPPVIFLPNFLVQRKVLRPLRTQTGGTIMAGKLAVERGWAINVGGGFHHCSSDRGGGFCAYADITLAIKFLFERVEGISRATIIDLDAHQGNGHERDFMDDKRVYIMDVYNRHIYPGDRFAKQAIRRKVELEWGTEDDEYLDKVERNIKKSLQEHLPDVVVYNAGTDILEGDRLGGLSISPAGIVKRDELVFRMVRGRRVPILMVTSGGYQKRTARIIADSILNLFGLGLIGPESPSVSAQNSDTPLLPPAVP
# HeLa = assay: Cytotoxicity against human HeLa cells by MTS assay; type: cell-based
# Mus musculus [8] = assay: Antiinflammatory activity in ICR mouse model of LPS-induced endotoxemia assessed as inhibition of LPS-induced IL-6 mRNA expression in liver at 10 mg/kg, ip administered 2 hrs before and immediately after LPS injection by RT-PCR method; type: functional, organism-based
# Outline: (§1)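 Male ICR mice (27–29 g) given LPS; drug i.p. in 5% DMSO/saline 2 h before and immediately after LPS. Liver collected 6 h after LPS. Total RNA extracted and reverse-transcribed to cDNA; TNF-α and IL-6 mRNA measured by real-time RT-PCR relative to vehicle control.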
# Histone deacetylase 4 = Histone deacetylase 4 (Homo sapiens, UniProt P56524); assay: Inhibition of human recombinant N-terminal GST-tagged C-terminal His-tagged HDAC4 (627 to 1084 residues) expressed in insect cells using Boc-K(TFA)-AMC as substrate incubated for 60 mins by fluorescence assay
# Histone deacetylase 2 = Histone deacetylase 2 (Homo sapiens, UniProt Q92769); assay: Inhibition of full length human recombinant C-terminal GST-tagged HDAC2 (1 to 488 residues) expressed in insect cells using RHK-K(Ac)-AMC as substrate incubated for 60 mins by fluorescence assay
# Histone deacetylase [9] = assay: Inhibition of HDAC in human HeLa cells using Boc-acetyl-lysine-AMC as substrate incubated for 24 hrs by fluorometric assay; type: cell-based
# Histone deacetylase 8 = molecular target: T5, Histone deacetylase 8 (Homo sapiens, UniProt Q9BY41); assay: Inhibition of human recombinant C-terminal His-tagged HDAC8 (1 to 377 residues) expressed in insect cells using RHK-K(Ac)-K(Ac)-AMC as substrate incubated for 60 mins by fluorescence assay
# T5 sequence (Q9BY41 whole entry): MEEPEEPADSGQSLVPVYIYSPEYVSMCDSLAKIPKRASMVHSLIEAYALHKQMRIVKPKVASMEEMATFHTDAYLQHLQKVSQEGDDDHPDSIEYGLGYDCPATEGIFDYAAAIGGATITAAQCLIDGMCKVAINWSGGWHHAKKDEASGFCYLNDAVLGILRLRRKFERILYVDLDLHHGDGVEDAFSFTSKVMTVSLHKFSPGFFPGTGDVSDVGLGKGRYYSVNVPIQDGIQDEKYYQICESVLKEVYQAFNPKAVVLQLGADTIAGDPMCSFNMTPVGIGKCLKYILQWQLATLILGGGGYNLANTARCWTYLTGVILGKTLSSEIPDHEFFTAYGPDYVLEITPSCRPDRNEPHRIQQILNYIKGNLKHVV
# [10] = molecular target: T3, Protein deacetylase HDAC6; assay: Inhibition of full length human recombinant N-terminal GST-tagged HDAC6 (1 to 1215 residues) expressed in sf9 cells using RHK-K(Ac)-AMC as substrate incubated for 90 mins by fluorescence assay
# RAW264.7 [11] = assay: Antiinflammatory activity in mouse RAW264.7 cells assessed as inhibition of LPS-induced NO production at 0.5 to 2.5 uM relative to control; type: functional
# Mus musculus [12] = assay: Antiinflammatory activity in ICR mouse model of LPS-induced endotoxemia assessed as inhibition of LPS-induced TNF-alpha mRNA expression in liver at 10 mg/kg, ip administered 2 hrs before and immediately after LPS injection by RT-PCR method; type: functional, organism-based
# Outline: as §1
# Histone deacetylase 1 [13] = molecular target: T1, Histone deacetylase 1; assay: Inhibition of full length human recombinant C-terminal FLAG-His-tagged HDAC1 (1 to 482 residues) expressed in Sf21 cells using RHK-K(Ac)-AMC as substrate incubated for 60 mins by fluorescence assay
# Histone deacetylase 1 [14] = molecular target: T1, Histone deacetylase 1; conditions: HeLa, 10 uM
# [15] = molecular target: T6, Polyamine deacetylase HDAC10 (Homo sapiens, UniProt Q969S8); assay: Inhibition of human recombinant HDAC10 using RHK-K(Ac)-AMC as substrate
# T6 sequence (Q969S8 whole entry): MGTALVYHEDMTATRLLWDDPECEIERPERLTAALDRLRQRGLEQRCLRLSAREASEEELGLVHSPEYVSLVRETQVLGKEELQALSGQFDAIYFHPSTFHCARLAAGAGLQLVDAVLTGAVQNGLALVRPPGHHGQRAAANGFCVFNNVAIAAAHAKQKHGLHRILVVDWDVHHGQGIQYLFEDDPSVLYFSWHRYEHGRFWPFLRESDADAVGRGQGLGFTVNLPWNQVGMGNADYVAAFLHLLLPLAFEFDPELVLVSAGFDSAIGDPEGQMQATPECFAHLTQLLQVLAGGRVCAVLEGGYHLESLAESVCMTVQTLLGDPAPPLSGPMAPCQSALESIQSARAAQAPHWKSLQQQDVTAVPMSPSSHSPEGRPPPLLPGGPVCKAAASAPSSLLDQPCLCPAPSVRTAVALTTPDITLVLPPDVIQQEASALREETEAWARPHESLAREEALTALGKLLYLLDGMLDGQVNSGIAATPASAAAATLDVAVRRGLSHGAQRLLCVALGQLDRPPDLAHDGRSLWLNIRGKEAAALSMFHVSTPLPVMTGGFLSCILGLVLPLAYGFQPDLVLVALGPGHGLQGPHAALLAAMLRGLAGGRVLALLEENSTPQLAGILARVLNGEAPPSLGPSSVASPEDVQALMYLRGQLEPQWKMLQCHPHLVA
# RAW264.7 [16] = assay: Antiinflammatory activity in mouse RAW264.7 cells assessed as inhibition of LPS-induced TNF-alpha production at 0.5 to 2.5 uM relative to control; type: functional
# T1 sequence (Q13547 whole entry): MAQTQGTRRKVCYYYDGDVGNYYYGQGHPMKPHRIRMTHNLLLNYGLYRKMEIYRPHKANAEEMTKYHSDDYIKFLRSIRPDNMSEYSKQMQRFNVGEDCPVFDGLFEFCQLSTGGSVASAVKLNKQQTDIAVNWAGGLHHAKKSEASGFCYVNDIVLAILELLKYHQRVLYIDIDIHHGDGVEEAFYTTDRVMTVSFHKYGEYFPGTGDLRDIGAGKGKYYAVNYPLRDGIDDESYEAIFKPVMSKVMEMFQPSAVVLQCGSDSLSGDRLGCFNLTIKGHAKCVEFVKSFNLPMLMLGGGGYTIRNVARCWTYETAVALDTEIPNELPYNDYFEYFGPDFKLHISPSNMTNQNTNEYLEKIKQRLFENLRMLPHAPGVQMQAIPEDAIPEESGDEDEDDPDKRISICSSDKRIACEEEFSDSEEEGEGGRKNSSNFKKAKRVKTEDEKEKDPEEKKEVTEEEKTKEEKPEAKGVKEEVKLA
# Sequence of Histone deacetylase 5 (Q9UQL6 whole entry, the tested form may be a part): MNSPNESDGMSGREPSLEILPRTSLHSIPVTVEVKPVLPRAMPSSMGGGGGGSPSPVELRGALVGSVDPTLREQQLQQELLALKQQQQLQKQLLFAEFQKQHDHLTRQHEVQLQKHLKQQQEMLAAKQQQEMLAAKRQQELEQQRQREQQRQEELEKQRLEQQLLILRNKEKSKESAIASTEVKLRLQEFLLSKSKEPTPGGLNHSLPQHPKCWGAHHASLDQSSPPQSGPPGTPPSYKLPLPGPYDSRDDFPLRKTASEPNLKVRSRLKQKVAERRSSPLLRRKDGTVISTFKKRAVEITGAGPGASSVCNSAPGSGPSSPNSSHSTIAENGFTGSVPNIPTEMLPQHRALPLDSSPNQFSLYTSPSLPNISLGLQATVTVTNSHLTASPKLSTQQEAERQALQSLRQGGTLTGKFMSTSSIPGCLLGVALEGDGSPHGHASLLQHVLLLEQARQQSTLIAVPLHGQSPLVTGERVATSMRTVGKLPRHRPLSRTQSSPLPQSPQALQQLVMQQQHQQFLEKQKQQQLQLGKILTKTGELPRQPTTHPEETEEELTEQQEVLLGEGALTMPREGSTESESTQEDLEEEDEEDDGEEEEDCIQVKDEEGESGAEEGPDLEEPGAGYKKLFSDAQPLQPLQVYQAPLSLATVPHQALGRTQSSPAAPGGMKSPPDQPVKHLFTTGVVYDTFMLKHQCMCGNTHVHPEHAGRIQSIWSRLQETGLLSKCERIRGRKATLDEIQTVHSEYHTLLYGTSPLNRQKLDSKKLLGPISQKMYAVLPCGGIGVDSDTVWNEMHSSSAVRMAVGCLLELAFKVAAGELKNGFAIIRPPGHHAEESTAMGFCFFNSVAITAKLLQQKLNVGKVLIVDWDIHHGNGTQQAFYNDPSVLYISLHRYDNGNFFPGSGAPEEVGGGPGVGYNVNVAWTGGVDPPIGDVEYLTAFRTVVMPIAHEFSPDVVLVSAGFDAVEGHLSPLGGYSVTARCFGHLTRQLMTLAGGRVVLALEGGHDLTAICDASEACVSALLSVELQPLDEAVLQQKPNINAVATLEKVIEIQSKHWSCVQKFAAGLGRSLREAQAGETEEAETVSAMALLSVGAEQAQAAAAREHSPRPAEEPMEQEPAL
# Sequence of Histone deacetylase 4 (P56524 whole entry, the tested form may be a part): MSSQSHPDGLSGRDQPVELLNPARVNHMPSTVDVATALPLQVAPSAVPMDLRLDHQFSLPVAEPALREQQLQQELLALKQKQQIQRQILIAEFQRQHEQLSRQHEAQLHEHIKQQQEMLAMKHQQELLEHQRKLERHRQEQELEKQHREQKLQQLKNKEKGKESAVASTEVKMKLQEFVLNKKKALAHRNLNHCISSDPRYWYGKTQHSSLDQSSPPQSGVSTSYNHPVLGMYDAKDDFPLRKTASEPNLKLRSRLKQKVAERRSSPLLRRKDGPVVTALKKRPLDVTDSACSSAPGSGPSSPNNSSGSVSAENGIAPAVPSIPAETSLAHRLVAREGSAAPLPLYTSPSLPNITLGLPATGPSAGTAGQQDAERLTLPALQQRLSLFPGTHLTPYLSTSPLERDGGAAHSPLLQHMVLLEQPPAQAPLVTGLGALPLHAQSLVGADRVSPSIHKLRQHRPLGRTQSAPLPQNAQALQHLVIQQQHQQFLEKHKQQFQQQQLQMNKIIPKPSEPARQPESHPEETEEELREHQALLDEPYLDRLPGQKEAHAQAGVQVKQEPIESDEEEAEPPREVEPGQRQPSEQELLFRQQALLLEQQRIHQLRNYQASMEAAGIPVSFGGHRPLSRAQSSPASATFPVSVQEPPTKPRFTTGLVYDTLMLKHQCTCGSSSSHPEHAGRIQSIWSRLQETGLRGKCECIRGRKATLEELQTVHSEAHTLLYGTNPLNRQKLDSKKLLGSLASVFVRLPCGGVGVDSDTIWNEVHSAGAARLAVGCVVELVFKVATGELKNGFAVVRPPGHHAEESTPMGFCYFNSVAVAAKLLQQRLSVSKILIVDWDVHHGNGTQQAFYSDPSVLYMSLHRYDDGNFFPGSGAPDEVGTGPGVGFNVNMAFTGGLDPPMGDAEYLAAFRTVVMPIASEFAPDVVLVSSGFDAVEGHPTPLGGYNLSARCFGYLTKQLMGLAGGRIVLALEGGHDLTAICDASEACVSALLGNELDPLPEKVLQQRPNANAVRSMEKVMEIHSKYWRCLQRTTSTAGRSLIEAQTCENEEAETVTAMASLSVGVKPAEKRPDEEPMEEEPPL
# Sequence of Histone deacetylase 9 (Q9UKV0 whole entry): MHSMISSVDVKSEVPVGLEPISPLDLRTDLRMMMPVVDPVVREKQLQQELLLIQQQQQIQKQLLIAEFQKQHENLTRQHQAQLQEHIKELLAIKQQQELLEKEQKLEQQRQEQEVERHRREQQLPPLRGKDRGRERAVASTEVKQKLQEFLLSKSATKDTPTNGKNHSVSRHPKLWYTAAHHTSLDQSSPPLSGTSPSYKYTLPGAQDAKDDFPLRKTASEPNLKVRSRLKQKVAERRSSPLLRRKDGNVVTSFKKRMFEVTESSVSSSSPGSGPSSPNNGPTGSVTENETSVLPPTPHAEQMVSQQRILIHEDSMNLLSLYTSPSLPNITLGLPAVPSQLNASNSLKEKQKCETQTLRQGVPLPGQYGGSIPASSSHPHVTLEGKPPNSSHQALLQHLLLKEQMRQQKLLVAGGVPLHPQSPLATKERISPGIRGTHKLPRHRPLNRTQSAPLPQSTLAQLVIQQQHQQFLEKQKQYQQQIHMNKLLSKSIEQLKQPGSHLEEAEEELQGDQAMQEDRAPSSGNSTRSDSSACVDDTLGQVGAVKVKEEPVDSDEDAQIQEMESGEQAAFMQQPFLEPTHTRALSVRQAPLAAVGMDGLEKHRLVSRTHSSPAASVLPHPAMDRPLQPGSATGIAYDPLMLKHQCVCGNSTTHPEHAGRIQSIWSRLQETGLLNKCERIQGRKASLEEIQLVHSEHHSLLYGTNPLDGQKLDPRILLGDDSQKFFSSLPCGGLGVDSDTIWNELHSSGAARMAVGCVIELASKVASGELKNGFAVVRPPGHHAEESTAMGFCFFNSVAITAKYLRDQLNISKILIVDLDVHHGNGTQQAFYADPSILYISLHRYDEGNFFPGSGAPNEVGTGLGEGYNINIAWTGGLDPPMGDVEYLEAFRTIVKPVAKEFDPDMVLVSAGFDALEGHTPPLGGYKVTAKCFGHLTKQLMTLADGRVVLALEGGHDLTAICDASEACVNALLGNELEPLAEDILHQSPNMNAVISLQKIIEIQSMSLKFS
# Sequence of Histone deacetylase 2 (Q92769 whole entry, the tested form may be a part): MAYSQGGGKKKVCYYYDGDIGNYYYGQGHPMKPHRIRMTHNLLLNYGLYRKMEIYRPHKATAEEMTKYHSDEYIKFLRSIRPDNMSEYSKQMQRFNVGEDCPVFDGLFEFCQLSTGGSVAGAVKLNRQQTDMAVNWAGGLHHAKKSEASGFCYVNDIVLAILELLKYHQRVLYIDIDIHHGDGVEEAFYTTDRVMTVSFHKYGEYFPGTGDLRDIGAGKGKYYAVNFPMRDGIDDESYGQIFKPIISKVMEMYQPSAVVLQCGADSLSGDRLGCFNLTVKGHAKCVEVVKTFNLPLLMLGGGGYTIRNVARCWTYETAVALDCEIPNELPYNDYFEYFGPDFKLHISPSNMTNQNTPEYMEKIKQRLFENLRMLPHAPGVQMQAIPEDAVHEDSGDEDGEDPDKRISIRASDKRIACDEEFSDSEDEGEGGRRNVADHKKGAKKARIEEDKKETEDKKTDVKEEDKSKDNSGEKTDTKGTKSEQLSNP
smiles,measurement,setting,value
Cc1ncsc1CCn1cc(NC(=O)CCS/C=C\c2ccccc2)cn1,IC50,Histone deacetylase [1],29.8 µM
same,inhibition,[2],Active
O=C(CCS/C=C/c1ccccc1)NO,IC50,Histone deacetylase [1],3.7 µM
O=C(CCS/C=C/c1ccccc1)NCCSCc1ccco1,IC50,Histone deacetylase [1],19.18 µM
same,inhibition,[2],Active
O=C(CCCc1csc(/C=C/c2ccccc2)n1)NO,Activity,Mus musculus [3],40%
same,IC50,[4],17.8 µM
same,IC50,Histone deacetylase 1 [5],13.8 µM
same,inhibition (INH),RAW264.7 [6],50%
same,IC50,Histone deacetylase 5,26.6 µM
same,IC50,Histone deacetylase [1],1.48 µM
same,IC50,Histone deacetylase 7,Not Active
same,IC50,Histone deacetylase 9,Not Active
same,IC50,[7],0.199 µM
same,IC50,Histone deacetylase 11,32.8 µM
same,IC50,HeLa,52 µM
same,inhibition,Mus musculus [8],Active
same,IC50,Histone deacetylase 4,19.7 µM
same,IC50,Histone deacetylase 2,> 10 µM
same,IC50,Histone deacetylase [9],0.37 µM
same,IC50,Histone deacetylase 8,1.54 µM
same,IC50,[10],0.567 µM
same,inhibition (INH),RAW264.7 [11],50%
same,inhibition,Mus musculus [12],Active
same,IC50,Histone deacetylase 1 [13],> 10 µM
same,inhibition,Histone deacetylase 1 [14],inactive
same,IC50,[15],78.3 µM
same,inhibition (INH),RAW264.7 [16],50%
